Results from ChEMBL document CHEMBL3808288, “Identification and in Vivo Evaluation of Liver X Receptor β-Selective Agonists for the Potential Treatment of Alzheimer's Disease” (J Med Chem, 2016).
Active and inactive are the calls of the source. The rule behind the calls is not given here.

Key:
[1] = target: T1, Oxysterols receptor LXR-alpha (Homo sapiens) (UniProt Q13133); experiment: (§1) Agonist activity at LXRalpha (unknown origin) expressed in human HepG2 cells co-expressing ABCA1 promoter measured after 48 hrs by cell-based transactivation assay
T1 sequence (whole entry): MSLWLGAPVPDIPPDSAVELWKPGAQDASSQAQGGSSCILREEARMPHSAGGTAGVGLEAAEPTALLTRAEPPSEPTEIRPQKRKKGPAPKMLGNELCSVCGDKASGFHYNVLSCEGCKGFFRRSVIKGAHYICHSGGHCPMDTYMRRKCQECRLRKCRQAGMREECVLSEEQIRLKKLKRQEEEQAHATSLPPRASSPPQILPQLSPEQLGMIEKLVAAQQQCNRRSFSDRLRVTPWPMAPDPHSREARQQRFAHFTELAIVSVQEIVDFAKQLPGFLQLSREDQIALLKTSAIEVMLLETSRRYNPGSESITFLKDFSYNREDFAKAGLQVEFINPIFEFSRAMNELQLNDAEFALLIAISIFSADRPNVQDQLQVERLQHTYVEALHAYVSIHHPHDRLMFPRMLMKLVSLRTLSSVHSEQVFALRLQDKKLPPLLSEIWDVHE

[2] = target: T2, Oxysterols receptor LXR-alpha (Homo sapiens, UniProt Q13133); experiment: as §1
T2 sequence (Q13133 whole entry): T1 sequence (whole entry)

[3] = target: T3, Oxysterols receptor LXR-beta (Homo sapiens) (UniProt P55055); experiment: (§2) Agonist activity at LXRbeta (unknown origin) expressed in human H4 cells co-expressing ABCA1 promoter measured after 48 hrs by cell-based transactivation assay
T3 sequence (whole entry): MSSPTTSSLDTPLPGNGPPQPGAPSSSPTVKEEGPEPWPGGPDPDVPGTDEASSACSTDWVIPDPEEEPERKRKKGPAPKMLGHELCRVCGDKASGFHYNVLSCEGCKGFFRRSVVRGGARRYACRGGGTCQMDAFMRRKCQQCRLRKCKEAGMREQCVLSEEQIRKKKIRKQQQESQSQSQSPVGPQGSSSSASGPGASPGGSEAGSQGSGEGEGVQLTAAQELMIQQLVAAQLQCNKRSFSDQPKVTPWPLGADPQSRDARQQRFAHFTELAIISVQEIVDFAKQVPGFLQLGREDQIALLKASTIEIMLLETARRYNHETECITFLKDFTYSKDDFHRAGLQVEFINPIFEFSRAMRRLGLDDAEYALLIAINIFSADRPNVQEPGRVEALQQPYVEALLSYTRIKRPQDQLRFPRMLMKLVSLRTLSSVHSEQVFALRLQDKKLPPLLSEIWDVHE

[4] = target: T4, Oxysterols receptor LXR-beta (Homo sapiens, UniProt P55055); experiment: as §2
T4 sequence (P55055 whole entry): T3 sequence (whole entry)

[5] = tested on: Rhesus monkey; experiment: Increase in apoE level in plasma of rhesus monkey at 5 mg/kg, po administered for 2 weeks; assay type: functional, organism-based; conditions: Macaca mulatta
[6] = tested on: Rhesus monkey; experiment: Increase in hepatic fat content in rhesus monkey at 5 mg/kg, po qd for 2 weeks by magnetic resonance spectroscopic imaging method relative to vehicle control; assay type: ADME, organism-based, Macaca mulatta; conditions: in vivo, 336 h
[7] = tested on: Cynomolgus monkey; experiment: Increase in triglycerides level in cynomolgus monkey liver at >= 3 mg/kg, po qd administered for 2 weeks; assay type: ADME, organism-based, Macaca fascicularis; conditions: in vivo, 336 h
[8] = tested on: Rhesus monkey; experiment: Increase in apoE level in CSF of rhesus monkey at 5 mg/kg, po administered for 2 weeks; assay type: functional, organism-based; conditions: Macaca mulatta
How it was run: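 Rhesus monkeys were dosed orally once daily for 2 weeks after randomisation on baseline lipids, liver enzymes and liver fat. CSF was taken by lumbar puncture at baseline and at trough after the last dose, and apoE was measured against baseline.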

Row | Emax [1] | EC50 [2] | Emax [3] | EC50 [4] | fold change (FC) [6] | SMILES | Activity [5] | Activity [7] | Activity [8]
1 | 31% | 2000 nM | 117% | 840 nM | – | CC(C)[C@](O)(C(=O)N1CCC(C2CCN(c3ccc(C(=O)N(C)C)c(Cl)c3)CC2)CC1)C(F)(F)F | – | – | –
2 | – | – | – | – | 4 | CC(C)(O)CNC(=O)Nc1ccc(C(=O)N2CCN(Cc3ccc(C(O)(C(F)(F)F)C(F)(F)F)cc3)CC2)cc1F | Active | Toxic | inactive
